ChEMBL document CHEMBL1144930, “A short synthesis and biological evaluation of potent and nontoxic antimalarial bridged bicyclic beta-sulfonyl-endoperoxides” (J Med Chem, 2003)
Values joined by “and” are separate entries in the source; they are usually repeats but may differ in a detail not shown here. Equal entries are not always repeated. Active and inactive are the calls of the source. The calls are words filed in the database; no cut-off is given here.

Experiments:
[1] = In vitro antimalarial activity against chloroquine-sensitive NF54 strain of Plasmodium falciparum; format: functional
How it was run: (§1)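 Run in quadruplicate with fitted concentration-response curves (R2 ≥0.985). Artemisinin was run as a concurrent control.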

Mus musculus [2] = experiment: In vivo antimalarial activity in mice (Mus musculus) against chloroquine-sensitive Plasmodium berghei N after subcutaneous administration; format: functional
Mus musculus [3] = experiment: In vivo antimalarial activity in mice (Mus musculus) against chloroquine-sensitive Plasmodium berghei N after oral administration; format: functional
Mus musculus [4] = experiment: In vivo antimalarial activity in mice (Mus musculus) against chloroquine-resistant Plasmodium yoelii species. NS after subcutaneous administration; format: functional
Mus musculus [5] = experiment: Number of mice survived in a group of 18 mice after injecting single intraperitoneal dose of 500 mg/kg (single dose of 250 mg/kg did not cause mice mortality); format: functional
How it was run: (§2)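 Male CD-1 mice in groups of 18 received a single intraperitoneal dose (250, 500 or 1000 mg/kg) of the reference. Survival was scored. Clinical signs such as ruffled fur, hypoactivity and hunched posture were also recorded.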

Mus musculus [6] = experiment: Number of mice survived in a group of 18 mice after injecting single intraperitoneal dose of 1000 mg/kg (single dose of 250 mg/kg did not cause mice mortality); format: functional; how it was run: as §2
Mus musculus [7] = organism: Mus musculus; experiment: Dose at which two mice demonstarted 100% survival and normal expected body weight gain after injecting with compound for 14 days; format: functional
How it was run: (§3)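 Male CD-1/ICR mice in groups of at least 4, given a single intramuscular injection into rear-limb muscle (at most 0.05 mL per site). Test articles were dissolved or suspended at 5% in sesame oil; a vehicle group was included. Doses ranged from 85 to about 400 mg/kg. Survival and body weight gain were followed for 14 days.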

Mus musculus [8] = organism: Mus musculus; experiment: Dose at which all the mice (from 4 groups) demonstarted 100% survival and normal expected body weight gain after injecting with compound for 14 days; format: functional; how it was run: as §3
[9] = In vitro antimalarial activity against chloroquine-sensitive NF54 strain of Plasmodium falciparum (Experiment 2); format: functional; how it was run: as §1
[10] = In vitro antimalarial activity against chloroquine-sensitive NF54 strain of Plasmodium falciparum (Experiment 1); format: functional; how it was run: as §1
Mus musculus [11] = experiment: In vivo antimalarial activity in mice (Mus musculus) against chloroquine-resistant Plasmodium yoelii species. NS after subcutaneous administration; NA means Inactive at 30 mg/kg/day; format: functional, organism-based

CC1(O)CCC2CC1OO[C@]2(C)CS(=O)(=O)c1ccc(F)cc1 (stereo not given in full)
IC50 [1]: 0.052 µM

CCOC(=O)C(=O)OC1(C)CCC2CC1OO[C@]2(C)CS(=O)(=O)c1ccccc1 (stereo not given in full)
IC50 [1]: 0.14 µM

CCN(CC)CCCC(C)Nc1ccnc2cc(Cl)ccc12 (stereo not given) [CHLOROQUINE]
ED50 (Mus musculus [2]): 1 mg kg-1 5day-1
ED90 (Mus musculus [2]): 1.2 mg kg-1 5day-1
ED50 (Mus musculus [3]): 1.9 mg kg-1 5day-1
ED90 (Mus musculus [3]): 2.3 mg kg-1 5day-1
ED50 (Mus musculus [4]): 2.4 mg kg-1 5day-1
ED90 (Mus musculus [4]): 56 mg kg-1 5day-1

CC1(O)C2CC(C[C@H]1O)[C@@](C)(CS(=O)(=O)c1ccccc1)OO2 (stereo not given in full)
IC50 [1]: > 2.5 µM

CC(=O)OC1(C)CCC2CC1OO[C@@]2(C)CS(=O)(=O)c1ccccc1 (stereo in doubt; 45d)
IC50 [1]: 0.22 µM

CC(=O)OC1(C)CCC2CC1OO[C@]2(C)CS(=O)(=O)c1ccccc1 (stereo in doubt; 45c)
IC50 [1]: 0.27 µM

CCOC(=O)C(=O)OC1(C)CCC2CC1OO[C@@]2(C)CS(=O)(=O)c1ccccc1 (stereo not given in full)
IC50 [1]: 0.17 µM

CO[C@H]1O[C@@H]2O[C@@]3(C)CC[C@H]4[C@H](C)CC[C@@H]([C@H]1C)[C@@]24OO3 [ARTEMETHER]
No. of mice survived (Mus musculus [5]): 10
ED50 (Mus musculus [2]): 0.5 mg kg-1 5day-1
ED90 (Mus musculus [2]): 1.1 mg kg-1 5day-1
ED50 (Mus musculus [3]): 3.1 mg kg-1 5day-1
ED90 (Mus musculus [3]): 5 mg kg-1 5day-1
No. of mice survived (Mus musculus [6]): 4

CC1CCC2CC1OO[C@@]2(C)CS(=O)(=O)c1ccccc1 (stereo not given in full)
IC50 [1]: 0.017 µM

CC1=CCC2CC1OO[C@@]2(C)CSc1ccccc1 (stereo not given in full)
IC50 [1]: 0.94 µM

CC1(OC(=O)C(=O)N(Cc2ccccc2)Cc2ccccc2)CCC2CC1OO[C@@]2(C)CS(=O)(=O)c1ccccc1 (stereo not given in full)
IC50 [1]: 0.021 µM

C[C@@]12OC1CC1CC2OO[C@@]1(C)CS(=O)(=O)c1ccccc1 (stereo not given in full)
IC50 [1]: 0.092 µM

CC1(OC(=O)C(=O)N(Cc2ccccc2)Cc2ccccc2)CCC2CC1OO[C@]2(C)CS(=O)(=O)c1ccccc1 (stereo not given in full)
IC50 [1]: 0.081 µM

CC1(O)CCC2CC1OO[C@]2(C)CSC(c1ccccc1)(c1ccccc1)c1ccccc1 (stereo not given in full)
IC50 [1]: 0.072 µM

CC(=O)CC(=O)OC1(C)CCC2CC1OO[C@]2(C)CS(=O)(=O)c1ccccc1 (stereo not given in full)
IC50 [1]: 0.073 µM

CCCCS(=O)(=O)C[C@]1(C)OOC2CC1CC(OC(=O)c1ccccc1)C2(C)O (stereo not given in full)
IC50 [1]: 2.5 µM

CC1(O)C2CC(CC1OC(=O)c1ccccc1)[C@@](C)(CS(=O)(=O)c1ccccc1)OO2 (stereo not given in full)
IC50 [1]: 0.17 µM

CC(=O)OC1(C)CCC2CC1OO[C@@]2(C)C[S+]([O-])c1ccccc1 (stereo not given in full)
IC50 [1]: 0.062 µM and 0.054 µM

CC1(O)C2CC(C[C@H]1OC(=O)c1ccccc1)[C@@](C)(CS(=O)(=O)c1ccccc1)OO2 (stereo not given in full)
IC50 [1]: 0.815 µM

CC1(O)CCC2CC1OO[C@@]2(C)CS(=O)(=O)c1ccc(F)cc1 (stereo not given in full)
IC50 [1]: 0.049 µM

CC(=O)OC1(C)CCC2CC1OO[C@]2(C)CS(=O)(=O)c1ccccc1 (stereo in doubt; 45a)
IC50 [1]: 0.02 µM

CC(=O)CC(=O)OC1(C)CCC2CC1OO[C@@]2(C)CS(=O)(=O)c1ccccc1 (stereo not given in full)
IC50 [1]: 0.046 µM

CC1(O)CCC2CC1OO[C@]2(C)CS(=O)(=O)c1ccccc1 (stereo in doubt; 23b)
IC50 [1]: 0.089 µM

CC1(O)CCC2CC1OO[C@]2(C)C[S+]([O-])c1ccccc1 (stereo not given in full)
IC50 [1]: 0.82 µM

CCO[C@H]1O[C@@H]2O[C@@]3(C)CC[C@H]4[C@H](C)CC[C@@H]([C@H]1C)[C@@]24OO3 [ARTEMOTIL]
ED50 (Mus musculus [2]): 0.9 mg kg-1 5day-1
ED90 (Mus musculus [2]): 1.4 mg kg-1 5day-1
Dose (Mus musculus [7]): 360 mg/kg

CC(=O)OC1(C)CCC2CC1OO[C@@]2(C)CS(=O)(=O)c1ccccc1 (stereo in doubt; 45b)
IC50 [1]: 0.018 µM

CC(=O)OC1(C)CCC2CC1OO[C@]2(C)C[S+]([O-])c1ccccc1 (stereo not given in full)
IC50 [1]: 0.04 µM and 0.014 µM

CC(=O)OC1(C)CCC2CC1OO[C@]2(C)CS(=O)(=O)c1ccccc1 (stereo in doubt; 39b)
IC50 [1]: 0.017 µM

COC(=O)CS(=O)(=O)C[C@]1(C)OOC2CC1CCC2(C)O (stereo not given in full)
IC50 [1]: > 2.5 µM

CC(=O)OC1(C)CCC2CC1OO[C@@]2(C)CS(=O)(=O)c1ccccc1 (stereo in doubt; 39a)
ED50 (Mus musculus [2]): 3.7 mg kg-1 5day-1
ED90 (Mus musculus [2]): 7.3 mg kg-1 5day-1
IC50 [1]: 0.017 µM
ED50 (Mus musculus [4]): 12.5 mg kg-1 5day-1
ED90 (Mus musculus [4]): 28 mg kg-1 5day-1

CC1(OCc2ccccc2)CCC2CC1OO[C@]2(C)CS(=O)(=O)c1ccccc1 (stereo not given in full)
ED50 (Mus musculus [2]): 0.43 mg kg-1 5day-1
ED90 (Mus musculus [2]): 1.3 mg kg-1 5day-1
Dose (Mus musculus [8]): 380 mg/kg
ED50 (Mus musculus [3]): 4.2 mg kg-1 5day-1
ED90 (Mus musculus [3]): 23.5 mg kg-1 5day-1
IC50 [1]: 0.0094 µM
ED50 (Mus musculus [4]): 1 mg kg-1 5day-1
ED90 (Mus musculus [4]): 3.1 mg kg-1 5day-1

CC1(O)CCC2CC1OO[C@]2(C)CS(=O)(=O)c1ccccc1 (stereo in doubt; 26a)
IC50 [1]: 0.12 µM

CC1(O)CCC2CC1OO[C@@]2(C)C[S+]([O-])c1ccccc1 (stereo not given in full)
IC50 [1]: 0.15 µM

C[C@@H]1C(=O)C[C@H]2C[C@@H]1OO[C@@]2(C)/C=C\c1ccc(C(F)(F)F)cc1C(F)(F)F [ARTEFLENE]
ED50 (Mus musculus [2]): 2.7 mg kg-1 5day-1
ED90 (Mus musculus [2]): 3.9 mg kg-1 5day-1
ED50 (Mus musculus [3]): 10.4 mg kg-1 5day-1
ED90 (Mus musculus [3]): 18 mg kg-1 5day-1
IC50 [1]: 0.071 µM

CC(C)=CCOC1(C)CCC2CC1OO[C@@]2(C)CS(=O)(=O)c1ccccc1 (stereo not given in full)
IC50 [1]: 0.035 µM

CC1(OCc2ccccc2)CCC2CC1OO[C@@]2(C)CS(=O)(=O)c1ccccc1 (stereo not given in full)
ED50 (Mus musculus [2]): 0.8 mg kg-1 5day-1
ED90 (Mus musculus [2]): 1.7 mg kg-1 5day-1
Dose (Mus musculus [8]): 380 mg/kg
ED50 (Mus musculus [3]): 10.5 mg kg-1 5day-1
ED90 (Mus musculus [3]): 115 mg kg-1 5day-1
IC50 [1]: 0.0065 µM
ED50 (Mus musculus [4]): 1.3 mg kg-1 5day-1
ED90 (Mus musculus [4]): 3.8 mg kg-1 5day-1

CC1(O)CCC2CC1OO[C@@]2(C)CS(=O)(=O)c1ccccc1 (stereo in doubt; 26b)
IC50 [1]: 0.095 µM

C[C@@H]1CC[C@H]2[C@@H](C)C(=O)O[C@@H]3O[C@@]4(C)CC[C@@H]1[C@]32OO4 [ARTEMISININ]
ED50 (Mus musculus [2]): 0.95 mg kg-1 5day-1
ED90 (Mus musculus [2]): 2.5 mg kg-1 5day-1
ED50 (Mus musculus [3]): 5 mg kg-1 5day-1
ED90 (Mus musculus [3]): 14 mg kg-1 5day-1
IC50 [9]: 0.0089 µM
IC50 [10]: 0.0087 µM
ED50 (Mus musculus [4]): 5.8 mg kg-1 5day-1
ED90 (Mus musculus [4]): 10 mg kg-1 5day-1

CC1CCC2CC1OO[C@]2(C)CS(=O)(=O)c1ccccc1 (stereo not given in full)
IC50 [1]: 0.024 µM

COC(=O)CS(=O)(=O)C[C@@]1(C)OOC2CC1CCC2(C)O (stereo not given in full)
IC50 [1]: > 2.5 µM

CC1(O)CCC2CC1OO[C@@]2(C)CSC(c1ccccc1)(c1ccccc1)c1ccccc1 (stereo not given in full)
IC50 [1]: 0.15 µM

CC1(O)CCC2CC1OO[C@@]2(C)CS(=O)(=O)c1ccccc1 (stereo in doubt; 23a) [listing 1 of 2 here]
NA (Mus musculus [11]): Inactive at 30 mg/kg/day

CCCCS(=O)(=O)C[C@@]1(C)OOC2CC1CC(OC(=O)c1ccccc1)C2(C)O (stereo not given in full)
IC50 [1]: 0.5 µM

CC1(OC(=O)COc2ccccc2)CCC2CC1OO[C@@]2(C)CS(=O)(=O)c1ccccc1 (stereo not given in full)
IC50 [1]: 0.037 µM

CC1(O)C2CC(CC1OC(=O)c1ccccc1)[C@](C)(CS(=O)(=O)c1ccccc1)OO2 (stereo not given in full)
IC50 [1]: > 2.5 µM

C[C@@H]1[C@H](OCc2ccc(C(=O)O)cc2)O[C@@H]2O[C@@]3(C)CC[C@@H]4[C@@H](C)CC[C@@H]1[C@]24OO3 [ARTELINIC ACID]
ED50 (Mus musculus [2]): 6.6 mg kg-1 5day-1
ED90 (Mus musculus [2]): 14 mg kg-1 5day-1

CC1(O)C2CC(C[C@H]1OC(=O)c1ccccc1)[C@](C)(CS(=O)(=O)c1ccccc1)OO2 (stereo not given in full)
IC50 [1]: 2.5 µM

COc1ccc(COC2(C)CCC3CC2OO[C@@]3(C)CS(=O)(=O)c2ccccc2)cc1 (stereo not given in full)
ED50 (Mus musculus [2]): 1.3 mg kg-1 5day-1
ED90 (Mus musculus [2]): 2.3 mg kg-1 5day-1
IC50 [1]: 0.014 µM
ED50 (Mus musculus [4]): 4.8 mg kg-1 5day-1
ED90 (Mus musculus [4]): 8.3 mg kg-1 5day-1

CC1(O)CCC2CC1OO[C@@]2(C)CS(=O)(=O)c1ccccc1 (stereo in doubt; 23a) [listing 2 of 2 here]
ED50 (Mus musculus [2]): >30 mg kg-1 5day-1
ED90 (Mus musculus [2]): >30 mg kg-1 5day-1
IC50 [1]: 0.055 µM

C=C1CCC2CC1OO[C@@]2(C)CS(=O)(=O)c1ccccc1 (stereo not given in full)
IC50 [1]: < 3.22 µM

CC1=CCC2CC1OO[C@@]2(C)CS(=O)(=O)c1ccccc1 (stereo not given in full)
IC50 [1]: 0.36 µM

CC1(OC/C=C/c2ccccc2)CCC2CC1OO[C@@]2(C)CS(=O)(=O)c1ccccc1 (stereo not given in full)
IC50 [1]: 0.032 µM
